Hits are enriched below; roughly 9.8% of the tested compounds scored in any of these assays.
Lmaj promast – reduces viability of Leishmania major promastigotes. AID 1063. inhibition, % at 10 µM. 200,000 tested, 9% active. resazurin fluorescence viability; in the data active = inhibition above about 50%;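 also: promastigotes grown with compound for 44 hours at 28 °C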
PMI activator – increases human mannose-6-phosphate isomerase activity. activation factor at 20 µM. purified human PMI, coupled resazurin fluorescence, 20 min; hits give high values; 1 = vehicle control, 0 substrate-free wells. P34949. 190,000 tested, 0.005% active;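 active = activation factor of 2 or more at 20 µM, relative to plate controls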
Rad51 HR inh – Rad51 (human) homologous recombination inhibition; Q06609; hRad51 DNA strand exchange, fluorescence dequenching; inhibition, % at 10 µM; 200,000 tested, 0.085% active;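 active = inhibition above 40% at the single screening dose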
Target sequence (Q06609 whole entry, looked up): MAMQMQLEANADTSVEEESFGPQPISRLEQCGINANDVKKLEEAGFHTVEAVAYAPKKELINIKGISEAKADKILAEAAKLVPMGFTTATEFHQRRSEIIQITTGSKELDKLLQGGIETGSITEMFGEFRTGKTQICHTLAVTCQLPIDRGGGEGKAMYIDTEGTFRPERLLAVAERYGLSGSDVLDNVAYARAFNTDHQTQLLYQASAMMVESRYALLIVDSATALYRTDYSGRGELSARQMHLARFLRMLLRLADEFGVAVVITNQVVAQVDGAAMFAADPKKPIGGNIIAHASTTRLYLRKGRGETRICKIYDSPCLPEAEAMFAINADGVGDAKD
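Material: hRad51 filaments on single-stranded DNA; Reagent: Donor/quencher-labelled 47-bp dsDNA substrate; Compound: 10 µM final, single point; Schedule: 37 °C 15-min filament assembly, 30-min compound preincubation, 15-min exchange; Technique: FRET fluorescence, excitation 485 nm, emission 520 nm; Benchmarks: control wells and blank wells on each plate.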
PMI act satM6P – PMI (human) activation, high substrate; 190,000 tested, 0.34% active; coupled PMI enzyme assay, resazurin fluorescence, 20 min; hits give high values; 1 = untreated enzyme, 0 = substrate-free blank; P34949; activation factor at 20 µM;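 active = activation factor of 2 or more at 20 µM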
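Material: human phosphomannose isomerase with PGI, G6PDH, diaphorase coupling enzymes; amount: PMI at 15 ng/mL final; also added: Mannose-6-phosphate 1.0 mM (near-saturating) plus 0.22 mM NADP+; incubation: enzyme reaction with compound 20 min at room temperature; signal: resorufin fluorescence (Ex 544/Em 590 nm) from resazurin via diaphorase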
Calpain2 inh – blocks pig calpain II enzyme activity. purified calpain II, fluorogenic peptide substrate, 30 min. inhibition, % at 16 µM. 220,000 tested, 0.37% active. AID 1236;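 active = inhibition above about 50%, limit read from the data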
WT yeast gro inh – growth inhibition of WT yeast, mitochondrial fusion screen; mitochondrial fusion phenotypic screen, WT strain; inhibition, % at 10 µM; 190,000 tested, 2.1% active; AID 1362; in the data active = inhibition above about 58%; tested in S. cerevisiae
Of the large screens only hits and unclear results are named; the others gave an inactive call.

CN1CCN(C(=O)c2cc3nc(-c4ccccc4)cc(-c4ccccc4)n3n2)CC1	Lmaj promast 95.4
CSCc1ccc(C(=O)Nc2cccc(C)c2C)cc1	none (no result: Rad51 HR inh)
COc1cnc(-c2ccccn2)nc1Sc1ccccc1	Lmaj promast 100
CSc1nc(N(C)CCO)c2sc3nc(-c4ccco4)c4c(c3c2n1)CCC4	none
CC(C)(C)C(=O)NC(=S)NNC(=O)c1ccc(Cl)cc1Cl	none
CCCCN(C)C(=S)Nc1ccc2nc3n(c(=O)c2c1)CCCCC3	none
Cc1ccc2ncnc(Nc3ccc(C)c(C)c3)c2c1	Lmaj promast 73
Cc1ccc(-c2cc(C(=O)O)c3sc(N4CCCCC4)nc3n2)cc1	none
COc1ccc(C(=O)Nc2ccc(N3CCN(Cc4ccccc4)CC3)cc2)cc1	none
Cc1ccc(NC(=O)Nc2ccno2)cc1	none (no result: Lmaj promast, PMI activator, PMI act satM6P, WT yeast gro inh)
CC(C)C(NC(=O)c1ccc(F)cc1)C(=O)OCC(=O)N1CC(=O)Nc2ccccc21 (stereo not drawn)	Lmaj promast 68
Cc1cc(-n2nnc3ccccc32)nc2ccccc12	none
C#CCn1c(=NC(=O)CN2C(=O)CCC2=O)sc2cccc(C)c21	none
O=C(CSc1nncn1-c1ccccc1)Nc1cccc(S(=O)(=O)N2CCCCC2)c1	Lmaj promast 63
Cc1cc(C)c(NC(=O)c2ccc(CN3CCc4ccccc4C3)cc2)c(C)c1	Lmaj promast 73.5
CCCCNC(=S)N1CCN(Cc2ccc3c(c2)OCO3)CC1	Lmaj promast 75 (no result: Rad51 HR inh)
O=C(N/N=C/c1ccc[nH]1)c1cc(-c2cccs2)nc2ccccc12	none
N#Cc1cccc(NC(=O)NCCc2c[nH]c3ccccc23)c1	Lmaj promast 90 (no result: Rad51 HR inh)
CCCNCc1cc(OC)c(OCC(=O)Nc2ccccc2)cc1Br	none
CCOC(=O)c1c(NC(=O)C2COc3ccccc3O2)sc2c1CC(C)(C)NC2(C)C (stereo not drawn)	Lmaj promast 99
CCOc1cc(CNc2ccccc2)cc(Br)c1OCc1ccccc1F	none
CC(=O)c1nnn(-c2cccc(C#N)c2)c1C	none (no result: Lmaj promast, PMI activator, Rad51 HR inh, PMI act satM6P, WT yeast gro inh)
CC#CCN1c2ccccc2[C@]23C[C@@H](C(=O)OC)N(C(=O)c4ccco4)C2=NC(C(=O)OC)=C(C(=O)OC)[C@H]13	none (no result: Lmaj promast, PMI activator, PMI act satM6P, WT yeast gro inh)
COc1ccc(/C=N/Nc2nc(-c3cccc(S(=O)(=O)N4CCCC4)c3)cs2)cc1OC	none
NC(=O)c1ccc(NCCCN2CCOCC2)c([N+](=O)[O-])c1	none (no result: Rad51 HR inh)
Cc1cc2c(cc1C)C(c1cccc([N+](=O)[O-])c1)CC(=O)N2 (stereo not drawn)	Lmaj promast 53
O=C(c1ccc(Cn2c(=S)[nH]c3cc4c(cc3c2=O)OCO4)cc1)N1CCN(c2ccccc2)CC1	none
COc1ccc2c(c1)CCN1C2CCN2C(=O)CCC21 (stereo not drawn)	none (no result: Lmaj promast, PMI activator, PMI act satM6P, WT yeast gro inh)
O=C(CCC1N=C2c3ccccc3N=C(SCc3cccc(Cl)c3)N2C1=O)NCc1ccco1 (stereo not drawn)	WT yeast gro inh 58.7
O=C(c1sc2cccc(F)c2c1Cl)N1CCN(c2ncccn2)CC1	Lmaj promast 77
COC(=O)C1=C(C)N(c2ccc(Cl)cc2)/C(=C/c2ccc(O)cc2)C1=O	Lmaj promast 83.6
C=CCn1c(SCC(=O)O)nnc1-c1ccc(C(C)(C)C)cc1	none
CNC(=O)NC(=O)COC(=O)c1ccc(-n2c(C)ccc2C)cc1	none
COC(=O)C1=C(C)N=C2SC(C#N)=C(N)N2C1c1ccc(OC)cc1 (stereo not drawn)	none
Cc1ccsc1C1Nc2ccccc2C(=O)N1O (stereo not drawn)	none
COc1ccc(/C=N/OCC(=O)Nc2ccc3c(c2)OCO3)c(OC)c1	Calpain2 inh 56
FC(F)(F)c1n[nH]c(=S)n1/N=C/c1ccco1	none
Cc1csc(NC(=O)CCNC(=O)c2ccccc2Cl)n1	none
NC(=O)CC[C@H](NC(=O)OCc1ccccc1)C(=O)OCc1ccc(Cl)cc1	none
CSc1ccc(S(=O)(=O)N2CCN(Cc3ccc4c(c3)OCO4)CC2)cc1	Lmaj promast 82
COC1=C(c2ccccc2)C(=O)c2ccccc2C1=O	PMI activator 2
CNC(=S)N(CCc1c(C)[nH]c2ccc(OC)cc12)Cc1cccnc1	none
O=C(N/N=C\c1ccc(Cl)cc1Cl)c1sccc1-n1cccc1	Lmaj promast 100
CCNc1nc(Oc2c(Cl)cccc2Cl)cc(C(F)(F)F)n1	Lmaj promast 77
COc1cccc(C2CC(=O)C3=C(C2)Nc2ccccc2N(C(=O)CCC(=O)O)C3c2ccc(F)cc2)c1 (stereo not drawn)	none (no result: Lmaj promast, PMI activator, PMI act satM6P, WT yeast gro inh)
COc1ccc2cc(CN(CCc3ccccc3)Cc3nnnn3Cc3ccco3)c(=O)[nH]c2c1	Lmaj promast 100
Cc1[nH]c2ccccc2c1C(C[N+](=O)[O-])c1cccc(O)c1 (stereo not drawn)	none
CC1=NN(C(=O)CCc2ccccc2)C(O)(c2ccncc2)C1 (stereo not drawn)	none (no result: Rad51 HR inh)
CCOC(=O)C1(CCCc2ccccc2)CCN(C2CCN(C(C)=O)CC2)CC1	Lmaj promast 78
CCOC(=O)c1cc2c(N)c(C(=O)c3ccc(Br)cc3)sc2[nH]c1=O	none
O=C(N/N=C/c1cccc(Oc2ccccc2)c1)c1ccccc1Br	Lmaj promast 95
CCCn1ncc(CN2CCN(CCc3ccccc3)C(CCO)C2)c1C (stereo not drawn)	Lmaj promast 60 (no result: Rad51 HR inh)
Cc1nn(-c2ccccc2)c2nc(-c3cccs3)cc(C(=O)NN)c12	none
COc1ccc(/C=C/C(=O)Nc2cc(S(=O)(=O)N3CCCCC3)ccc2N2CCCCC2)cc1OC	Lmaj promast 97
COc1ccc(C(=O)Nc2nc3ccc(S(C)(=O)=O)cc3s2)cc1OC	none
CCn1c(C)nc2cc(C(=O)NNC(=O)c3ccc(Cl)nc3)ccc21	none
COc1ccc2ccccc2c1/C=N/O	none
COc1ccc(CCn2c(N)c(S(=O)(=O)c3cccs3)c3nc4ccccc4nc32)cc1OC	none
CC1CCN(c2ccc(C(=O)Nc3ccc4c(c3)OCO4)cc2[N+](=O)[O-])CC1	Lmaj promast 98
O=[N+]([O-])c1nn(-c2ccc(Cl)cc2)n(O)c1=NCc1cccnc1	Lmaj promast 96
O=C1c2cccc(Sc3ccccc3)c2C(=O)c2c(Sc3ccccc3)cccc21	Calpain2 inh 50 (no result: Lmaj promast, PMI activator, PMI act satM6P, WT yeast gro inh)
Cc1ccc(C(=S)N2CCN(Cc3ccccc3)CC2)s1	none
CC(C)Cn1c2c(c(O)c(C(=O)Nn3c(Cc4ccccc4)nc4ccccc4c3=O)c1=O)CCCC2	Lmaj promast 73.8 (no result: Rad51 HR inh)
CCc1ccc(/C=C/C(=O)c2c(C)cc(C)[nH]c2=O)cc1	Lmaj promast 59
O=C(O)CCSCCCN1C(=O)c2cccc3cccc(c23)C1=O	none
CC(C)C(NC(=O)c1ccccc1)C(=O)OCc1cc([N+](=O)[O-])cc2c1OCOC2 (stereo not drawn)	none
N#CC1=C(N)NC(SCc2ccccc2)=C(C#N)C12CCCCC2	Lmaj promast 99 (no result: Rad51 HR inh)
O=C1CN(C(=O)c2ccc(Br)o2)C(c2ccccc2)c2cc(Br)ccc2N1 (stereo not drawn)	Lmaj promast 69 (no result: Rad51 HR inh)
CC(CC(=O)Nc1ccc(Cl)c([N+](=O)[O-])c1)c1ccccc1 (stereo not drawn)	WT yeast gro inh 80

Screens deposited in PubChem by several laboratories.
